Reference: ChEMBL document CHEMBL5331118, “Allosteric Inhibitors of Macrophage Migration Inhibitory Factor (MIF) Interfere with Apoptosis-Inducing Factor (AIF) Co-Localization to Prevent Parthanatos” (J Med Chem, 2023)
The source made the active and inactive calls. The rule behind the calls is not given here.

Columns and labels:
[1] = biological target: T1, Macrophage migration inhibitory factor (Homo sapiens) (UniProt P14174); experiment: Inhibition of recombinant C-terminal His-tagged human MIF tautomerase activity expressed in Escherichia coli BL21 assessed as residual activity at 10 uM using PP as substrate preincubated for 10 mins and followed by substrate addition and measured for 3 mins by microplate reader analysis relative to control; conditions: time 13.0 min
T1 sequence (whole entry): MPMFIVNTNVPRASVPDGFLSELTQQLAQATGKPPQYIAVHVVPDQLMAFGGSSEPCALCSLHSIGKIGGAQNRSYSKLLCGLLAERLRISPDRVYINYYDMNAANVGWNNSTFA

[2] = biological target: T1, Macrophage migration inhibitory factor (Homo sapiens); experiment: Reversible inhibition of recombinant human MIF tautomerase activity expressed in Escherichia coli BL21 assessed as recovery of enzyme activity at 25 uM using PP as substrate preincubated for 10 mins followed by substrate addition and measured after 20 mins by jump dilution method; conditions: time 30.0 min
[3] = tested on: HeLa; experiment: (§1) Protection against MNNG-induced parthanatos in human HeLa cells assessed as cell viability preincubated for 3 hrs prior to MNNG addition and measured for 15 mins followed by fresh media replacement for 24 hrs by Hoechst 33342 and propidium iodide staining based flow cytometry analysis; type: functional; conditions: time 1635.0 min
Procedure, shortened: (§2)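 HeLa cells in DMEM/10% FBS, 5×10^5 per well, were pretreated 3 h with 100 μM inhibitor, then given 50 μM MNNG for 15 min. Medium was replaced and cells were cultured 24 h. Trypsinized cells were stained with 7 μM Hoechst 33342 and 2 μM PI and analysed by flow cytometry. Hoechst-only cells were counted as live, Hoechst+PI cells as dead.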

[4] = tested on: HeLa; experiment: as §1, with “analysis (reference value: 20 %)” for “analysis”; type: functional; conditions: time 1635 min; 27.25 h; procedure, shortened: as §2
[5] = tested on: HeLa; experiment: Protection against MNNG-induced parthanatos in human HeLa cells assessed as restoration of original phenotype at 3.7 to 100 uM; type: functional, cell-based; conditions: dose 3.7-100 µM, TDE = time-dependent effect
[6] = tested on: HeLa; experiment: Protection against MNNG-induced parthanatos in human HeLa cells assessed as restoration of original phenotype after 0.5 to 3 hrs; type: functional, cell-based; conditions: time 0.5-3 hrs
[7] = tested on: HeLa; experiment: Inhibition of MNNG-induced DNA damage in human HeLa cells preincubated for 2 hrs followed by MNNG addition and measured after 2 hrs by comet assay; type: functional, cell-based; conditions: time 4.0 hrs
Procedure, shortened: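 Alkaline comet assay. HeLa cells were given 50 μM inhibitor or none for 2 h, then 10 μM MNNG for 2 h. Cells were embedded in 1% low-melt agarose and lysed overnight at 4 °C in alkaline lysis solution (pH > 13). Electrophoresis ran at pH > 12, 0.6 V/cm, 25 min. Slides were stained with 2.5 μg/mL PI, imaged by fluorescence microscopy and quantified by image analysis.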

[8] = tested on: HeLa; experiment: Induction of DNA damage in human HeLa cells by comet assay; type: toxicity, cell-based
[9] = tested on: HeLa; experiment: Inhibition of MNNG-induced DNA damage in human HeLa cells preincubated for 2 hrs followed by MNNG addition by gel electrophoresis assay; type: functional, cell-based; conditions: dose 50.0 µM, TDE = time-dependent effect
[10] = tested on: HeLa; experiment: Inhibition of MNNG-induced DNA damage in human HeLa cells preincubated for 2 hrs followed by MNNG addition and measured after 2 hrs by gel electrophoresis assay; type: functional, cell-based; conditions: dose 1.2-100 µM, time 4.0 hrs
[11] = tested on: HeLa; experiment: Inhibition of MIF nuclear translocation in human HeLa cells at 100 uM preincubated for 3 hrs followed by MNNG stimulation for 15 mins by immunofluorescence staining based confocal microscopic analysis; type: functional, cell-based; conditions: time 195.0 min
Procedure, shortened: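 HeLa cells on coverslips got ±100 μM inhibitor for 3 h, then MNNG (50 μM, 15 min), and were incubated overnight. They were methanol-fixed and blocked with 2% BSA. MIF was stained with a rabbit polyclonal and Alexa488 secondary, AIF with a mouse monoclonal and Alexa647 secondary, and nuclei with NucBlue. Nuclear localization was imaged by confocal microscopy.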

Activity [1] [%] | inhibition [2] | SMILES | Activity [3] | Activity [4] [%] | Activity [5] | Activity [6] | inhibition [7] | Activity [8] | inhibition [9] | inhibition [10] | inhibition [11]
44 |  | N#Cc1ccc(-n2cc(C(=O)Nc3ccc(Br)cc3)nn2)cc1 |  |  |  |  |  |  |  |  | 
68 |  | O=C(NCCc1ccccc1)c1cn(-c2cccc3ncccc23)nn1 |  |  |  |  |  |  |  |  | 
 | Active | O=C(Nc1ccccc1)c1ccc(-n2cc(C(=O)NCc3cccs3)nn2)cc1 | Dose-Dependent Effect | 50 | Tde | Dose-Dependent Effect | Active | Non-Toxic | Tde | Dose-Dependent Effect | Active
